Data reported in ChEMBL document CHEMBL3407342, “Prodrugs of reverse fosmidomycin analogues” (J Med Chem, 2015).

Assays:
[1] = Inhibition of recombinant Plasmodium falciparum IspC using [3,4,5-13C3]1-Deoxy-D-xylulose 5-phosphate substrate by photometric assay
Outline: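 Pf IspC inhibition values are mean ± SD from nine or more data points, obtained by nonlinear regression analysis.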

Plasmodium falciparum [2] = assay: Antiplasmodial activity against blood stage forms of chloroquine-sensitive Plasmodium falciparum D10 incubated for 3 days by HRP2 detection based ELISA method; assay type: functional, organism-based; conditions: D10, 72 h
Outline: (§1)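 Asexual blood-stage P. falciparum kept in continuous culture. Proliferation read by HRP2 ELISA. Each test used 12 serial dilutions. Values are means of at least two independent experiments, each run in duplicate.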

Plasmodium falciparum [3] = assay: Antiplasmodial activity against blood stage forms of multidrug-resistant Plasmodium falciparum Dd2 incubated for 3 days by HRP2 detection based ELISA method; assay type: functional, organism-based; conditions: Dd2, 72 h; outline: as §1
HeLa = assay: Cytotoxicity against human HeLa cells; assay type: cell-based
Outline: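 HeLa cytotoxicity values are the mean of two duplicate determinations.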

Plasmodium berghei [4] = assay: Antimalarial activity against Plasmodium berghei infected in NMRI mouse assessed as mean survival time at 50 mg/kg, ip qd for 4 days starting 4 hrs post infection measured on 96 hrs post infection (reference value: 4 days); assay type: functional; conditions: route intraperitoneal
Outline: (§2)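 Standard 4-day Peters test in P. berghei-infected mice. Compounds dissolved or suspended in 70:30 Tween 80/ethanol, then diluted 10× with water. Given at 50 mg/kg once daily, orally or intraperitoneally, at 4, 24, 48 and 72 h postinfection (n = 3 mice per group). Blood collected at 96 h. Mean survival time reported; […].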

Plasmodium berghei [5] = assay: Antimalarial activity against Plasmodium berghei infected in NMRI mouse assessed as mean survival time at 50 mg/kg, po qd for 4 days starting 4 hrs post infection measured on 96 hrs post infection (reference value: 4 days); assay type: functional; outline: as §2
Plasmodium berghei [6] = assay: Antimalarial activity against Plasmodium berghei infected in NMRI mouse assessed as reduction in parasitemia at 50 mg/kg, po qd for 4 days starting 4 hrs post infection measured on 96 hrs post infection relative to control; assay type: functional; set-up: scale not given: the % may be the effect or the level left
Outline: (§3)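 Peters 4-day suppressive test in P. berghei-infected mice, 50 mg/kg once daily orally or intraperitoneally at 4, 24, 48 and 72 h after infection. Compound dissolved or suspended in 70:30 Tween 80/ethanol, then diluted 10× with water. Groups of 3 mice. Blood taken on day 4 (96 h). Activity is the difference in mean % parasitaemia between control and treated groups, as a percent of control.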

Plasmodium berghei [7] = assay: Antimalarial activity against Plasmodium berghei infected in NMRI mouse assessed as reduction in parasitemia at 50 mg/kg, ip qd for 4 days starting 4 hrs post infection measured on 96 hrs post infection relative to control; assay type: functional; set-up: scale not given: the % may be the effect or the level left; conditions: route intraperitoneal; outline: as §3
[8] = Selectivity index, ratio of IC50 for human HeLa cells to IC50 for blood stage forms of multidrug-resistant Plasmodium falciparum Dd2; assay type: toxicity, cell-based; conditions: HeLa cells versus blood stage Plasmodium falciparum Dd2, read-out: Ratio IC50
Outline: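 Index computed as HeLa cell IC50 divided by P. falciparum Dd2 IC50. HeLa values are means of two duplicate determinations.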

Plasmodium falciparum [9] = assay: Antimalarial activity against Plasmodium falciparum infected in SCID mouse engrafted with human erythrocytes assessed as reduction in parasitemia at 50 mg/kg, ip qd for 4 days relative to control; assay type: functional; set-up: scale not given: the % may be the effect or the level left; conditions: route intraperitoneal
Outline: (§4)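 P. falciparum SCID mouse model with treated groups of 2 mice and a control group of 5. Dosed orally or intraperitoneally once daily on days 3, 4, 5 and 6 after infection. Blood collected on day 4 after the first treatment; parasitized erythrocytes counted as % relative to control.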

Plasmodium falciparum [10] = assay: Antiplasmodial activity against blood stage forms of chloroquine-sensitive Plasmodium falciparum 3D7 incubated for 3 days by HRP2 detection based ELISA method; assay type: functional, organism-based; conditions: 3D7, 72 h; outline: as §1
Plasmodium falciparum [11] = assay: Antimalarial activity against Plasmodium falciparum infected in SCID mouse engrafted with human erythrocytes assessed as reduction in parasitemia at 50 mg/kg, po qd for 4 days relative to control; assay type: functional; set-up: scale not given: the % may be the effect or the level left; outline: as §4
Plasmodium berghei [12] = assay: Antimalarial activity against Plasmodium berghei infected in NMRI mouse assessed as mean survival time at 30 mg/kg, po qd for 4 days starting 4 hrs post infection measured on 96 hrs post infection (reference value: 4 days); assay type: functional
Plasmodium berghei [13] = assay: Antimalarial activity against Plasmodium berghei infected in NMRI mouse assessed as reduction in parasitemia at 30 mg/kg, po qd for 4 days starting 4 hrs post infection measured on 96 hrs post infection relative to control; assay type: functional; set-up: scale not given: the % may be the effect or the level left
Plasmodium falciparum [14] = assay: Antimalarial activity against Plasmodium falciparum infected in SCID mouse engrafted with human erythrocytes assessed as reduction in parasitemia at 13 mg/kg, po qd for 4 days relative to control; assay type: functional; set-up: scale not given: the % may be the effect or the level left
Plasmodium falciparum [15] = assay: Antimalarial activity against Plasmodium falciparum infected in SCID mouse engrafted with human erythrocytes assessed as reduction in parasitemia at 5 mg/kg, po qd for 4 days relative to control; assay type: functional; set-up: scale not given: the % may be the effect or the level left

Row | Structure (SMILES) | IC50 [1] | IC50 (Plasmodium falciparum [2]) | IC50 (Plasmodium falciparum [3]) | IC50 (HeLa) | selectivity ratio [8] | IC50 (Plasmodium falciparum [10]) | also measured
1 | O=C(CCC(c1ccc(F)c(F)c1)P(=O)(O)O)NO (stereo not given) | 0.0028 µM | 0.21 µM | 0.65 µM |  |  |  | 
2 | CN(O)C(=O)CCC(c1ccc(F)c(F)c1)P(=O)(O)O (stereo not given) | 0.0034 µM | 0.083 µM |  | > 1000 µM | > 2500 |  | Survival (Plasmodium berghei [4]): 6.7 days; Survival (Plasmodium berghei [5]): 6 days; Activity (Plasmodium berghei [6]): 57%; Activity (Plasmodium berghei [7]): 62%; Activity (Plasmodium falciparum [9]): 0%
3 | CN(O)C(=O)COC(c1ccc(F)c(F)c1)P(=O)(O)O (stereo not given) | 0.012 µM | 0.52 µM |  | > 1000 µM | > 7690 |  | 
4 | CC(=O)N(O)CCCP(=O)(OCOC(=O)C(C)(C)C)OCOC(=O)C(C)(C)C |  |  | 0.028 µM |  |  | 0.041 µM | 
5 | CC(C)(C)C(=O)OCOP(=O)(CCCN(O)C=O)OCOC(=O)C(C)(C)C |  | 1.8 µM | 0.49 µM |  |  | 0.48 µM | 
6 | CCCCOC(=O)OCOP(=O)(OCOC(=O)OCCCC)C(CCC(=O)NO)c1ccc(F)c(F)c1 (stereo not given) | > 1000 µM | 0.1 µM | 0.009 µM |  |  | 0.039 µM | 
7 | CCCCOC(=O)OCOP(=O)(OCOC(=O)OCCCC)C(CCC(=O)N(C)O)c1ccc(F)c(F)c1 (stereo not given) | > 1000 µM |  | 0.005 µM | 190 µM | 38000 | 0.013 µM | 
8 | CCCCOC(=O)OCOP(=O)(OCOC(=O)OCCCC)C(OCC(=O)N(C)O)c1ccc(F)c(F)c1 (stereo not given) |  | 0.031 µM | 0.009 µM | 190 µM | 21100 | 0.014 µM | 
9 | CC(C)OC(=O)OCOP(=O)(OCOC(=O)OC(C)C)C(CCC(=O)NO)c1ccc(F)c(F)c1 (stereo not given) | > 1000 µM |  | 0.029 µM |  |  | 0.049 µM | 
10 | CC(C)OC(=O)OCOP(=O)(OCOC(=O)OC(C)C)C(CCC(=O)N(C)O)c1ccc(F)c(F)c1 (stereo not given) | 887 µM |  | 0.007 µM |  |  | 0.008 µM | 
11 | CC(C)OC(=O)OCOP(=O)(OCOC(=O)OC(C)C)C(OCC(=O)N(C)O)c1ccc(F)c(F)c1 (stereo not given) |  | 0.031 µM | 0.029 µM |  |  | 0.035 µM | 
12 | CC(=O)ON(C)C(=O)CCC(c1ccc(F)c(F)c1)P(=O)(OCOC(=O)OC(C)C)OCOC(=O)OC(C)C (stereo not given) |  | 0.061 µM | 0.008 µM | 188 µM | 23500 | 0.013 µM | 
13 | CCOC(=O)ON(C)C(=O)CCC(c1ccc(F)c(F)c1)P(=O)(OCOC(=O)OC(C)C)OCOC(=O)OC(C)C (stereo not given) | > 1000 µM | 0.13 µM | 0.018 µM | 205 µM | 11400 | 0.028 µM | 
14 | CCNC(=O)ON(C)C(=O)CCC(c1ccc(F)c(F)c1)P(=O)(OCOC(=O)OC(C)C)OCOC(=O)OC(C)C (stereo not given) | > 1000 µM | 0.072 µM | 0.012 µM | 168 µM | 14000 | 0.014 µM | Activity (Plasmodium falciparum [11]): 0%
15 | CC(C)OC(=O)OCOP(=O)(OCOC(=O)OC(C)C)C(CCC(=O)N(C)OC(=O)C(C)(C)C)c1ccc(F)c(F)c1 (stereo not given) | > 1000 µM | 0.22 µM | 0.034 µM |  |  | 0.043 µM | 
16 | O[C@@H](c1cc(C(F)(F)F)nc2c(C(F)(F)F)cccc12)[C@H]1CCCCN1 (relative stereo) [(S,R)-MEFLOQUINE] |  |  |  |  |  |  | Survival (Plasmodium berghei [12]): 29 days; Activity (Plasmodium berghei [13]): 99.9%
17 | C[C@H]1[C@H](OC(=O)CCC(=O)O)O[C@@H]2O[C@@]3(C)CC[C@H]4[C@H](C)CC[C@@H]1[C@@]24OO3 [ARTESUNATE] |  |  |  |  |  |  | Activity (Plasmodium falciparum [14]): 90%; Activity (Plasmodium falciparum [15]): 90%; Survival (Plasmodium berghei [12]): 10 days; Activity (Plasmodium berghei [13]): 99%
18 | CCN(CC)CCCC(C)Nc1ccnc2cc(Cl)ccc12 (stereo not given) [CHLOROQUINE] |  |  |  |  |  |  | Activity (Plasmodium falciparum [14]): 90%; Activity (Plasmodium falciparum [15]): 90%
19 | O=CN(O)CCCP(=O)(O)O [FOSMIDOMYCIN] | 0.16 µM | 1.3 µM |  |  |  |  | 
20 | CC(=O)N(O)CCCP(=O)(O)O [FR-900098] | 0.015 µM | 0.35 µM | 0.16 µM |  |  | 0.16 µM | 
